Source: the EternaBench riboswitch data

Tested on: MS2 coat protein
Assay: apparent Kd, MS2 coat protein; higher = weaker binding; RNA-MaP array; FMN 200 µM where present
Outline: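 On Illumina sequencing-chip clusters, designs were transcribed by stalled E. coli RNA polymerase and titrated with SNAP-549-labelled MS2 coat protein (0.7 or 1.5 nM, doubling to 3 µM), without and then with constant ligand, in 100 mM Tris-HCl pH 7.5, 80 mM KCl, 4 mM MgCl2, BSA, DTT, yeast tRNA and Tween-20. Apparent Kd is the median of filtered per-cluster curve fits to green signal normalised to red-channel RNA signal and control-cluster median Fmax.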

[1] = designed as: OFF switch for flavin mononucleotide, no ligand
[2] = ligand present: flavin mononucleotide, designed as: OFF switch for flavin mononucleotide
[3] = designed as: ON switch for flavin mononucleotide, no ligand
[4] = ligand present: flavin mononucleotide, designed as: ON switch for flavin mononucleotide

Sequence	apparent Kd [1] [nM]	apparent Kd [2] [nM]	apparent Kd [3] [nM]	apparent Kd [4] [nM]
CUUAUGUGAGGAUAUGGUGUUGGCCACAGGGAAAAGGUCCUCCAGAAGGCACAUGAGGAUCACCCAUGUAGUGA	165	56.3	–	–
AGCCAAGCAGGAUAUGCCCGGGAUAACAUGAGGAUCACCCAUGUGACCGAUUGAUGUCCUGCAGAAGGGCUUGGGA	15.6	79.8	–	–
AAGUCGACGGUGAGGAUAUUGGUUGAACGACAGAUUAAGAAGGUACAUGAGGAUCACCCAUGUGGGUAACGUCG	100	83	–	–
GCUAUCGGGUGAGGAUAUAUGAUUGUGAUUAAAAUAGAAGGCAUCUCAGAAGACAUGAGGAUCACCCAUGUAGUUAAGAUGGCA	–	–	34.1	22.7
AUUGCUAGCGCAGGAUAUGAUGCGAAAAUUGCGUCAGAAGGGUGUAAUCUCUCAUUGCGGGAGGACAUGAGGAUCACCCAUGUC	–	–	142	87
GUAGCUAUCGGAGGAUAUUCAAUAUACAUGAGGAUCACCCAUGUUAAAGUGGGAGAAGGCCGAUAGCUACAAGAGCGAAAGCUC	–	–	13.6	6
AGCUACACCCAGAAGGACAUGAGGAUCACCCAUGUAGGAUAUGGGACACACAGUGCCAUGUAGAGAAAUUACGCUAGUGUAGCG	–	–	14.3	8.42
GACUCGAAUGUAGGAUAUGCUGAGGAUAACUCAGCAGAAGGACAUGAGGAUCACCCAUGUAAAUGAGUGAAUAAUAAACGAGUC	1400	129	–	–
CUCUCGCGAGGAUAUGAUUUAAGUAACAUGAGGAUCACCCAUGUUUUUCCGUUGUUAUGUUCAGAAGGCGCGUGAU	44.2	84.3	–	–
CUUUUGUGAGGAUAUCAGUAGUAAUACAAUAGUAUUACUGCUGAGAAGGCACAUGAGGAUCACCCAUGUUCCUC	59.9	284	–	–
GGUUGGCGAGGAUAUACAUGAGGAUCACCCAUGUGGUCCUGUGGCUGGUCUUACCUUUGUAGAAGGCGCGGGUC	88.4	93.2	–	–
GGAUCGAAUGUGAGGAUAUGCUGGUCCUUGGAUCAGCAGAAGGCACAUGAGGAUCACCCAUGUUUCCACGGUCC	127	869	–	–
CCAUAAAAGAUCCAAAAUUACAACAUGAGGAUCACCCAUGUGCAGGAUAUCGUGCCAGUGAUGUACGAGAAGGGCAGACACUGC	356	400	–	–
CAGUACUGAGGAUAUACAUGAGGAUCACCCAUGUGUUCCUUGUAGGAUAUCCGCAAAAGUAGAAGCCAGAAGGAGAUGUGCCUA	200	119	–	–
CCGGCUGCUGUGAGGAUAUGCCUGUGGGUGCGUGGGUAGAAGGCACAUGAGGAUCACCCAUGUCCUGCGGGCCC	123	81.8	–	–
ACUACUUAGUGAGGAUAUACAUAAUUUAUAACUGUAGAAGGCACAAACCUCAAUACAUGAGGAUCACCCAUGUUAUAUAUCUAA	62.6	64.3	–	–
AUAAGCUCGUCAGGAUAUGCGACACUGUGUCAGCAGUGUGGUAUGAUCACAUGAGGAUCACCCAUGUAGAAGGGACGAGCUUAU	6.34	14.3	–	–
CUCAUGUCAGGAUAUAGCCACAUGAGGAUCACCCAUGUGGACUAGAAGGGACAUGAGGAUCACCCAUGUAUGAA	11.4	10.2	–	–

Sequence	apparent Kd [1] [nM]	apparent Kd [2] [nM]	apparent Kd [3] [nM]	apparent Kd [4] [nM]
AGCUACGUUUCGUAGCAGCUAGGUGAGGAUAUUCAAUUGUUCACAUGAGGAUCACCCAUGUAUGUGAAGAAGGCGCCUAGAAAG	–	–	7.16	5.34
GACAUACAUGAGGAUCACCCAUGUACAGACGUACAAGGAUAUGUGUGGAAACCGUACUAUACAGAAGGUGUUUGUC	–	–	73.1	33.9
UGUCGGAGCAGAGGAUAUUACAUGAGGAUCACCCAUGUACGAACCAAUAGCUGGAAACAGCAAUGUAAGAAGGCUGCUCCGACA	11.3	79	–	–
UGUCGGAGCAGAGGAUAUUACAUGAGGAUCACCCAUGUAUGAACCAAUAGCUGGAAACAGCAAUGUAAGAAGGCUGCUCCGACC	12	153	–	–
GUAAUUAAUGUAGGAUAUGCAAGGCGAACCUAAGCAGAAGGACAUGAGGAUCACCCAUGUAUUGCGGUCUGCGUUCAGAUCGCU	19.5	49.5	–	–
GCAGGGUAUGAGAAGGCAUAAUUUAUCUUACCACAUGUUUACAUGAGGAUCACCCAUGUUUCCAAUGAGGAUAUCAUACCGUGC	10.9	9.89	–	–
AAUUCACAUGAGGAUCACCCAUGUCAGGAUAUGGUUUCACGUGUUUCUGUGCUUGAGGCCAGAAGGGACAGCUA	65.5	76.5	–	–
UUAUUUUUACAGAAGGUUUAAUAAUAUGUAUGAGAAGGAUAUGUAACAUGAGGAUCACCCAUGUUUUAUUUAUAUGAGGUUCAU	10.8	9.27	–	–
UCGAUGCUAGGAUAUACUAAUAAAACUACUGUAGUGUCUUCACAUGAGGAUCACCCAUGUAGAAGGAGCAUCUA	28.3	21.8	–	–
AUUUUAAAGGGAGGAUAUACAUGAGGAUCACCCAUGUAAACGUGAGGAUCACCCAUGUUAACAAUGUAGAAGGCCUAUAUCUAU	41.1	31	–	–
GAUCGAAACACUCCUUACACUACAUGAGGAUCACCCAUGUAGCAGGAUAUCAUUGCUCCUCGCUGUGAGAAGGGCUACGGGCGA	7.3	14	–	–
AUAAAUCAUGUAGGAUAUGCGUGGCGAAGCUAUGCAGAAGGACAUGAGGAUCACCCAUGUCUUUCCGUCUGCGUAUAGACGGAA	30.5	279	–	–
AUCUUUAAGAUAGGAUAUAGUAUGAUGGUUUAAUUAGAAGGAUCUCACAUGAGGAUCACCCAUGUAAUAGGAUUACCCAUGUAU	46.1	31.7	–	–
ACAGAUGCUGACAUGAGGAUCACCCAUGUUAGAUUGUUAUGUCAGGAUAUUAUCUGGCAACCAGAUGAGAAGGGACCAUCUGUG	–	–	16.5	7.33
AAGAAGUCAGGAUAUCGUGCUCGUCACUUGCGUGAUGAGUACGAGAAGGGACAUGAGGAUCACCCAUGUAAAGA	52.4	52.5	–	–
CAGUGCAAUGUAGGAUAUGCUCAGGAAUACUGAGCAGAAGGACAUGAGGAUCACCCAUGUCAAAUGAAAGAUAAUAAAGCACUG	14.6	18.9	–	–
AUUAUACAUGAGGAUCACCCAUGUAAUUAAUUAAUUAAGAUCUAGGAUAUCAGCUCGAAUAGAGCUGAGAAGGAGAUCACAUGU	–	–	31.7	18
AACCUAGUCAUAGGAUAUACAGGCAAAGCCAAAGUAGAAGGAUGACACAUGAGGAUCACCCAUGUGGUCCUUGAACAAAAUAAC	27	196	–	–
